Hits are enriched below; roughly 2.4% of the tested compounds scored in any of these assays.
PAD4 FP inh: inhibitors of human PAD4; hit rate 0.41% among 330,000; inhibition, % at 6.36 µM; AID 485272; Q9UM07; recombinant PAD4, RCA probe fluorescence polarization;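 active = percent inhibition above a cutoff equal to the mean of all tested compounds plus 3 SD, cut at about 15% in these data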
Target sequence (Q9UM07 whole entry, looked up): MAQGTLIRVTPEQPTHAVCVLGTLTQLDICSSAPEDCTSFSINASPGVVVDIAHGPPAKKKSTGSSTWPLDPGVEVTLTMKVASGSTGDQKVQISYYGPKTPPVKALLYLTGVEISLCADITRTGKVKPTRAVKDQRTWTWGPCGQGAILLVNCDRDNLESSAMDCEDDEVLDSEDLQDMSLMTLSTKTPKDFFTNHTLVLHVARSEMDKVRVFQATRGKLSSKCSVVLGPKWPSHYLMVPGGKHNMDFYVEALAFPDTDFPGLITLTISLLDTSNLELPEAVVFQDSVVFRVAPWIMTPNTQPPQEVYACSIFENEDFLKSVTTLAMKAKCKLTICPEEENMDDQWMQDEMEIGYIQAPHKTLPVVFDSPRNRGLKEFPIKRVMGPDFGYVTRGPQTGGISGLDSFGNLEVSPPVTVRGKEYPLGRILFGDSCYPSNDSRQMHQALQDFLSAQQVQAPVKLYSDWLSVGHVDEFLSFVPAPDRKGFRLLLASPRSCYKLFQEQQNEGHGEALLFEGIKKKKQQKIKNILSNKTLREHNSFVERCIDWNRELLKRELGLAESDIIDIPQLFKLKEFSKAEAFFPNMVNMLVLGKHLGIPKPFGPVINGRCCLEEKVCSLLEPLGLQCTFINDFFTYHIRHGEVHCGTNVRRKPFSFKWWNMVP
SIAE primary: human SIAE inhibition, primary screen; Q9HAT2; SIAE FP-Rh probe binding, fluorescence polarization; inhibition, % at 9.66 µM; hit rate 0.69% among 370,000;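 active = inhibition above a cutoff: mean of compounds within the control limits plus 3 SD of those, cut at about 17% in these data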
Apaf1 inhib: blocks human Apaf-1 apoptosome activity. inhibition, % at 20 µM. hit rate 0.71% among 330,000. O14727. reconstituted apoptosome caspase-3 activity, DEVD-Rh110 fluorescence. AID 489030; active = inhibition of at least 40% at 20 µM
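Material: reconstituted apoptosome with Apaf-1, cytochrome c, caspase-9, procaspase-3, dATP. Technique: Rh110 fluorescence intensity. Buffer or medium: pH 7.5 Hepes buffer with CHAPS, BSA, DTT. Times: 30 min plus 50 min, RT.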
TDP2 absorb: TDP2 (human) inhibition, absorbance primary screen; O95551; recombinant TDP2, T5PNP hydrolysis, p-nitrophenol absorbance 415 nm; inhibition, % at 12.8 µM; hit rate 0.34% among 370,000; AID 720702;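 active = inhibition above the mean of all tested compounds plus 3 SD, set per campaign, cut at about 25% in these data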
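Test system: human TDP2 enzyme; Input: 120 nM TDP2 per well; Buffer or medium: Mg2+-containing Tris-HCl buffer, pH 7.5; Reagent: 5 mM T5PNP; Dosing: 12.8 µM single point, 1% DMSO; Incubation: reaction 2 h, 37 °C; Detection: p-Nitrophenol epi absorbance; Read-out: % inhibition relative to enzyme-containing and enzyme-free wells; Replicates: single well per compound.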
TCR-CD3 inh: inhibitors of human TCR-CD3 interaction; TAMRA-labeled TCR probe fluorescence, biochemical; hit rate 0.37% among 360,000; AID 651800; inhibition, % at 9.4 µM; in the data active = inhibition above about 19%;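 also: recombinant mutant TCR 2C K166C tagged with TAMRA read by polarization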
GSTO1 inh: GSTO1 inhibition, counter-screen for RBBP9 inhibitors | AID 1974 | inhibition, % at 5.96 µM | hit rate 1.1% among 300,000 | recombinant GSTO1, activity-based probe fluorescence polarization;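 active = inhibition above the campaign mean inhibition plus 3 SD, cut at about 35% in these data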
Each line names hits and unclear results; the compound was inactive in the other large screens.

O=C(NN1C(=O)/C(=C/c2cc([N+](=O)[O-])ccc2O)SC1=S)c1ccccc1O	GSTO1 inh 67 (no result: SIAE primary, TDP2 absorb, TCR-CD3 inh)
C#CCOCCOCCOCCNc1nc(N2CCN(C(=O)CCCCCCCCCCNC(=O)Cn3cc(CCCCCN)nn3)CC2)nc(N2CCN(C(=O)CCCCCCCCCCNC(=O)Cn3cc(C[C@@H](C)O)nn3)CC2)n1	Apaf1 inhib 71 (no result: SIAE primary, TDP2 absorb, TCR-CD3 inh)
Cc1ccc(C(=O)N2CCN(c3ccc(NC(=O)c4cccnc4)cc3)CC2)cc1	none
COc1ccc(C(=O)N(CCc2ccccc2)Cc2ccccc2)cc1S(=O)(=O)N1CCOCC1	Apaf1 inhib 45
Nc1ccn(CCCNC2CCN(Cc3ccccc3)CC2)c(=O)n1	none (no result: PAD4 FP inh, Apaf1 inhib, GSTO1 inh)
CC1(c2ccccc2)ON(c2ccccc2C(F)(F)F)C1=O (stereo not drawn)	none (no result: SIAE primary, TDP2 absorb, TCR-CD3 inh, GSTO1 inh)
COc1cc(C(=O)N2CCN(c3ccccc3O)CC2)ccc1OCC(=O)N1CCOCC1	none (no result: GSTO1 inh)
CC(C)c1ccc(NS(=O)(=O)c2ccc3[nH]cc(C(=O)N4CCC(C(N)=O)CC4)c(=O)c3c2)cc1	GSTO1 inh 55
CCC(=O)NC(c1ccc(C)cc1)c1cc([N+](=O)[O-])c2cccnc2c1O (stereo not drawn)	PAD4 FP inh 25 (no result: Apaf1 inhib)
Cc1ccc(S(=O)(=O)N(C)CCCC(=O)Nc2ccccn2)cc1	none
Oc1c(C=NCc2ccncc2)sc2ccccc12	PAD4 FP inh 16
Cc1cccc(NC(=O)CNC(=O)[C@H]2O[C@@H](n3cnc4c(N)ncnc43)[C@H](O)[C@@H]2O)c1C	none (no result: PAD4 FP inh, Apaf1 inhib, GSTO1 inh)
CC(NC(=O)c1ccc2c(c1)OCO2)C1CCCO1 (stereo not drawn)	none
O=S(=O)(O)c1ccc(O)c2cc(Nc3ccccc3)ccc12	SIAE primary 54.7, TCR-CD3 inh 43.6 (no result: PAD4 FP inh, Apaf1 inhib, GSTO1 inh)
CCN(CC)c1ccc(N=Cc2ccccc2[N+](=O)[O-])cc1	Apaf1 inhib 62.0, GSTO1 inh 68.8
Cc1ccc(N2C(=O)CS/C2=C(\C(Cl)=C(Cl)Cl)[N+](=O)[O-])cc1	GSTO1 inh 54
CCOc1ccc(NC(=O)NNC(=O)c2cccnc2)cc1	none
CCCOc1cccc(OCCSc2nc(C)cc(=O)[nH]2)c1	none
CCOc1ccc(NS(=O)(=O)c2ccc3[nH]cc(C(=O)N(CC)CC)c(=O)c3c2)cc1	GSTO1 inh 36
O=C1C2C3C=CC(C3)C2C(=O)N1Cc1ccccc1 (stereo not drawn)	none
C[C@H]1CN([C@@H](C)CO)C(=O)c2cccc(NC(=O)C3CC3)c2O[C@H]1CN(C)S(=O)(=O)c1cccs1	none (no result: GSTO1 inh)
CCN(CC)S(=O)(=O)c1cc(OC)c(Cl)cc1Cl	none
Cc1ccc(Sc2ccc(NC(=O)CCl)cc2)cc1C	GSTO1 inh 78
O=C(COC(=O)c1ccccc1Sc1ccc(C(F)(F)F)cc1[N+](=O)[O-])NC(=O)NC1CCCC1	Apaf1 inhib 40
O=C(Nc1nc(-c2ccc(Br)cc2)cs1)c1cccnc1	none
Cc1ccc(NC(=O)CN2C(=O)N/C(=C/c3cccn3-c3ccc(C(=O)O)cc3)C2=O)cc1	GSTO1 inh 37.2 (no result: Apaf1 inhib)
Cc1c(Br)c([N+](=O)[O-])nn1CCCC(=O)Nc1c(C)n(C)n(-c2ccccc2)c1=O	none
O=C(O)CCCNc1cc(N2CCC3(CC2)OCCO3)c2noc3c2c1C(=O)c1ccccc1-3	PAD4 FP inh 17.7, GSTO1 inh 53.5 (no result: SIAE primary, TDP2 absorb, TCR-CD3 inh)
COc1ccc(CNC(=O)CCCn2nc([N+](=O)[O-])cc2C)cc1	none
COc1cc2ccccc2cc1C(=O)Nc1sc2c(c1C(N)=O)CCN(C(C)C)C2	Apaf1 inhib 51.2
CN(C1=C(NC(=O)c2ccccc2)C(=O)c2ccccc2C1=O)C1CCS(=O)(=O)C1 (stereo not drawn)	Apaf1 inhib 88, TDP2 absorb 33, GSTO1 inh 75
COc1ccc(CN(C)C(=O)C(Cc2ccccc2)NC(=O)c2ccccc2)c(OC)c1 (stereo not drawn)	none
CN1CCc2c(sc(NC(=O)c3ccc4ccccc4c3)c2C(N)=O)C1	none (no result: SIAE primary, TDP2 absorb, TCR-CD3 inh)
COC(=O)Cc1csc(N)n1	none
Oc1cc2c(cc1CN1CCN(c3ncccn3)CC1)OCO2	none
CN(CC(=O)NCCCN1CCOCC1)S(=O)(=O)c1ccc(Br)cc1	none
c1ccc(C2Nc3cccc4cccc(c34)N2)cc1	GSTO1 inh 36
Fc1ccc(NC(=S)Nc2cccc3ccccc23)cc1	Apaf1 inhib 85
Cc1ccc(S(=O)(=O)NN2C(=O)/C(=C/c3cccs3)SC2=S)cc1	GSTO1 inh 37
CC1(C)CC(=O)C/C(=N\NC(=O)C2CC2c2ccccc2)C1 (stereo not drawn)	none
CCN1CCN(c2ccc(S(=O)(=O)N3CCCCC3)cc2NC(=O)/C=C/c2ccc(OC)c(OC)c2)CC1	none
O=C(COC(=O)c1cc(S(=O)(=O)N2CCc3ccccc3C2)ccc1Cl)NCc1ccco1	Apaf1 inhib 43
CCOC(=O)C1=C(COC(=O)c2cccnc2SC)NC(=O)NC1C (stereo not drawn)	none (no result: GSTO1 inh)
CC(=O)[C@@H]1[C@@H]2C(=O)N(Cc3ccccc3)C(=O)[C@@H]2C2c3ccccc3C=CN21 (stereo partly drawn)	Apaf1 inhib 67
COC(=O)C1=NNC2(c3ccc(C)cc3)C(=O)N(c3ccc(C)cc3)C(=O)C12 (stereo not drawn)	none

Screens deposited in PubChem by several laboratories.
